Data: ChEMBL document CHEMBL1135686, “Binding model for nonpeptide antagonists of alpha(v)beta(3) integrin” (J Med Chem, 2002)

These molecules were tested against Integrin alpha-V/beta-3 (Homo sapiens, UniProt P05106+P06756) (assay: Inhibition of Vitronectin receptor, integrin alphaV-beta3 expressed in HEK 293 cells).
Type: cell-based, HEK293
How it was run: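 Human recombinant αvβ3 was purified from HEK 293 cells overexpressing it, following a placental αvβ3 purification method, and captured on lyophilized wheat germ agglutinin SPA beads. Values are reported as IC50.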

Chain of Integrin alpha-V/beta-3 (P05106 27-788 limits assumed): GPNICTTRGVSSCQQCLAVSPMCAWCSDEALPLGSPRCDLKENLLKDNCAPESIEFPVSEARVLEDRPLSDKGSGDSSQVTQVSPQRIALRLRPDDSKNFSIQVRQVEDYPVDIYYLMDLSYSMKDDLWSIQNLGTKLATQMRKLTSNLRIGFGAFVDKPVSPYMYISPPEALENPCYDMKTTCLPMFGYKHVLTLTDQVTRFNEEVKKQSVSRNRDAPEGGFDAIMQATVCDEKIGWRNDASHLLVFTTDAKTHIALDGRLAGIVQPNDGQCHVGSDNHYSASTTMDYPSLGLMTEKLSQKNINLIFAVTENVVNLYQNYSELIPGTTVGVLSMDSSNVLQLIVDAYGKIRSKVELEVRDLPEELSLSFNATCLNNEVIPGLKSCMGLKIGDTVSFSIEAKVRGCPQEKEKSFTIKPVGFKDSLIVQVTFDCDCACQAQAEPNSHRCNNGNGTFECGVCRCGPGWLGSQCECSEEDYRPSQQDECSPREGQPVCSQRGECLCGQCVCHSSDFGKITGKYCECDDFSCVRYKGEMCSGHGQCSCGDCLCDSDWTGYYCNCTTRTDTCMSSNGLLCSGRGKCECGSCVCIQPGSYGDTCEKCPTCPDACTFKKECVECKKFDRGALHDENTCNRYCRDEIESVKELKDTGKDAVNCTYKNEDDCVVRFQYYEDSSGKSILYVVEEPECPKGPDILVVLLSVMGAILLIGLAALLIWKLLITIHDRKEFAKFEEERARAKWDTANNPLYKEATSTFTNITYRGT
Chain of Integrin alpha-V/beta-3 (P06756 31-889 limits assumed): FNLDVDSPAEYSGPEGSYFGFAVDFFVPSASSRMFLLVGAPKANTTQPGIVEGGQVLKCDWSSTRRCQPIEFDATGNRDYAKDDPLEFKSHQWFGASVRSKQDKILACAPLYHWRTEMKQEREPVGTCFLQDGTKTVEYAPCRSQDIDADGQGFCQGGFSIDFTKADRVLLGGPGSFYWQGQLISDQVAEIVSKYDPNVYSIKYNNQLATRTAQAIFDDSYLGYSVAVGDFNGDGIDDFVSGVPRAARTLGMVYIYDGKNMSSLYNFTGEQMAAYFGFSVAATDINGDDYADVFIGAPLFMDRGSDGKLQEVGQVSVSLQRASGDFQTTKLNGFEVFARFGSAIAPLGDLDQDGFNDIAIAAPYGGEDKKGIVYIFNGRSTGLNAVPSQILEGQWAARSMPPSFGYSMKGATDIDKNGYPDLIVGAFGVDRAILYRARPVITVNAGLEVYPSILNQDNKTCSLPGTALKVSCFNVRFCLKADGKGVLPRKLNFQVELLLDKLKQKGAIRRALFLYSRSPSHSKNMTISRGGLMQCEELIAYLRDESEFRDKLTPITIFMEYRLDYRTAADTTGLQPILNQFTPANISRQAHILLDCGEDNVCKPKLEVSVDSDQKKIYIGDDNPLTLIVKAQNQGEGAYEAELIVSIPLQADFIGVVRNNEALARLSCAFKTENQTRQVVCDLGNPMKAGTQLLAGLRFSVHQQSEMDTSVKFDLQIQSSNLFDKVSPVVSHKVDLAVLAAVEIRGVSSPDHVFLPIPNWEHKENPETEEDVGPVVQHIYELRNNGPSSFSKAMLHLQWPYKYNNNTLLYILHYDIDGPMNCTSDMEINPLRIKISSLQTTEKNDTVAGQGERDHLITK
Chain of Integrin alpha-V/beta-3 (P06756 891-1048 limits assumed): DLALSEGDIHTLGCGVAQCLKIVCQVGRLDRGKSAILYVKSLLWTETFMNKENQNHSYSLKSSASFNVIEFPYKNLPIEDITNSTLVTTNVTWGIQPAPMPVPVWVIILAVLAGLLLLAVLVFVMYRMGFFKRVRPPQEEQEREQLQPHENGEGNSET

IC50 [nM]	SMILES
> 1000	O=C(NC[C@H](NS(=O)(=O)c1ccccc1)C(=O)O)c1ccc(OCCC2CCNCC2)cc1
0.15	CNc1cccc(CCOc2ccc3c(c2)CN(CC(F)(F)F)C(=O)[C@H](CC(=O)O)C3)n1
8.8	O=C(O)C[C@H](NC(=O)CNC(=O)CCCc1ccc2c(n1)NCCC2)c1cccnc1
0.04	O=C(O)C[C@H](NC(=O)CN1CCC(CCc2ccc3c(n2)NCCC3)C1=O)c1cnc2ccccc2c1 (stereo not given in full)
0.35	O=C(O)C[C@H](NC(=O)CN1CCC(CCc2ccc3c(n2)NCCC3)C1=O)c1cccnc1 (stereo not given in full)
